According to ChEMBL document CHEMBL1799973, “Design, synthesis, and cytotoxic evaluation of acyl derivatives of 3-aminonaphtho[2,3-b]thiophene-4,9-dione, a quinone-based system” (J Med Chem, 2011):
pIC50: −log10 of the molar value. One block for each molecule: values may come before it. Activity calls are given as the source filed them. The rule behind the calls is not given here.

Assays:
SNB-19 = test: Antitumor activity against human SNB19 cells after 24 to 48 hrs by MTT assay; type: functional, cell-based
In short: (§1)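 MTT read-out. Cells grown at 37 °C in DMEM with 10 mM glucose, 10% fetal calf serum, penicillin/streptomycin and 2 mmol/L glutamine. Seeded at 10^5 cells per well and left 24 h to attach, then compound added over a range of concentrations and cells grown 24 or 48 h. MTT at 1 mg/mL for 2 h at 37 °C in the dark, formazan dissolved in DMSO, OD read at 550 nm. Values are % of vehicle control (0.5% DMSO); IC50 by linear and polynomial regression; triplicate.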

Homo sapiens [1] = species on record: Homo sapiens; test: Inhibition of human topoisomerase 2-mediated relaxation of supercoiled pBR322 DNA relaxation at 0.04 to 0.92 uM after 6 mins by agarose gel electrophoresis
U-937 = test: Antitumor activity against human U937 cells after 24 to 48 hrs by MTT assay; type: functional, cell-based; in short: as §1
Homo sapiens [2] = species on record: Homo sapiens; test: Inhibition of human topoisomerase 2-mediated relaxation of supercoiled pBR322 DNA relaxation at 5 uM after 6 mins by agarose gel electrophoresis
In short: (§2)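 Compound at 5 or 10 μM. Run 6 min at 37 °C and stopped with EDTA/SDS/glycerol dye. Products run on 1% agarose in 0.5× TBE at 4 V/cm for 1 h, stained with ethidium bromide, bands quantified.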

SF-295 = test: Antitumor activity against human SF295 cells after 24 to 48 hrs by MTT assay; type: functional, cell-based; in short: as §1
SK-MEL-28 = test: Antitumor activity against human SK-MEL-28 cells after 24 to 48 hrs by MTT assay; type: functional, cell-based; in short: as §1
HT-29 = test: Antitumor activity against human HT-29 cells after 24 to 48 hrs by MTT assay; type: functional, cell-based; in short: as §1
Caco-2 [3] = test: Antitumor activity against human undifferentiated Caco2 cells after 24 to 48 hrs by MTT assay; type: functional, cell-based; in short: as §1
COLO 205 = test: Antitumor activity against human COLO205 cells after 24 to 48 hrs by MTT assay; type: functional, cell-based; in short: as §1
H9c2 = test: Cardiotoxicity in rat H9c2 cells at 1 uM measured up to 120 hrs by MTT assay; type: toxicity, cell-based; conditions: h9c2, 120 h
In short: (§3)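 Rat H9C2 cardiomyoblasts, passages 4–10, grown at 37 °C in DMEM with FBS, glutamine and penicillin/streptomycin. Plated at 2000 cells/well in quadruplicate and given compound at 1 μM for the indicated times. MTT reagent added for 2 h in the incubator, then absorbance read at 570 nm. Data are mean ± SD.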

Homo sapiens [4] = species on record: Homo sapiens; test: Inhibition of human topoisomerase 2-mediated relaxation of supercoiled pBR322 DNA relaxation at 10 uM after 6 mins by agarose gel electrophoresis; in short: as §2
[5] = Antitumor activity against human MDA231 cells after 24 to 48 hrs by MTT assay; type: functional, cell-based; conditions: MDA-MB-231; in short: as §1
SW-620 = test: Antitumor activity against human SW620 cells after 24 to 48 hrs by MTT assay; type: functional, cell-based; in short: as §1
Caco-2 [6] = test: Antitumor activity against human differentiated Caco2 cells after 24 to 48 hrs by MTT assay; type: cell-based; in short: as §1
MCF7 [7] = test: Cytotoxicity against human MCF7 cells; type: functional, cell-based; in short: as §1
Nucleic Acid [8] = test: Binding affinity to poly(dG-dC).poly(dG-dC) DNA assessed as compound/DNA complex formation at 1 mM by STD NMR spectrophotometric analysis; type: nucleic-acid assay
In short: (§4)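 Ligand at 1.0 mM with poly(dG-dC)·poly(dG-dC) at 50 μM (as phosphate groups), a 20:1 ligand excess, in H2O/D2O 9:1 with 100 mM phosphate-buffered saline, pH 7.1. Water suppressed by DPFGSE. STD effects taken relative to a reference spectrum with off-resonance saturation at δ −16 ppm, 2 s saturation, typically 512 scans. WaterLOGSY spectra recorded with and without DNA.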

Caco-2 [9] = test: Induction of cyclin A expression in human Caco2 cells at 1 uM after 48 hrs by Western blot analysis; type: functional
In short: (§5)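 Caco-2 cells treated for 48 h (1 or 5 μM for Hsp27; 1 μM for cyclin A). Lysed in ice-cold 50 mM Tris, 150 mM NaCl, 10 mM EDTA, 1% Triton with protease inhibitors. Equal protein run on 8–12% SDS-PAGE and transferred to nitrocellulose. Primary antibody overnight in TBS/Tween/1% milk, then HRP secondary; bands detected by ECL.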

Caco-2 [10] = test: Cell cycle arrest in human Caco2 cells assessed as accumulation at S phase at 1 uM after 48 hrs by propidium iodide staining based flow cytometric analysis (reference value: 36%); type: functional
Nucleic Acid [11] = test: Binding affinity to poly(dG-dC).poly(dG-dC) DNA assessed as compound/DNA complex formation at 1 mM by WaterLOGSY NMR spectrophotometric analysis; type: nucleic-acid assay; in short: as §4
Caco-2 [12] = test: Cell cycle arrest in human Caco2 cells assessed as accumulation at G2/M phase at 1 uM after 48 hrs by propidium iodide staining based flow cytometric analysis (reference value: 21%); type: functional
Caco-2 [13] = test: Cell cycle arrest in human Caco2 cells assessed as accumulation at G1 phase at 1 uM after 48 hrs by propidium iodide staining based flow cytometric analysis (reference value: 42%); type: functional
MCF7 [14] = test: Drug uptake in human MCF7 cells assessed as nuclear localization at 50 nM after 30 mins by confocal microscopic analysis; type: ADME, cell-based; conditions: mcf7, 0.5 h, 0.05 µM
In short: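 Imaging in MCF-7 cells by confocal microscopy with 50 nM labeled compound. Cells fixed in paraformaldehyde for 30 min at 4 °C, permeabilized with Triton X-100 for 30 min at 4 °C, and nuclei stained with Hoechst 33342. Images taken with a 63× oil objective.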

Caco-2 [15] = test: Selectivity index, ratio IC50 for undifferentiated human Caco2 cells to IC50 for differentiated human Caco2 cells; type: functional
In short: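 Ratio of MTT IC50 in undifferentiated to differentiated Caco-2 cells. MTT conditions: 24 or 48 h exposure, formazan dissolved in DMSO, read at 550 nm, IC50 by regression, triplicate.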

MDA-MB-435 = test: Antitumor activity against human MDA-MB-435 cells after 24 to 48 hrs by MTT assay; type: functional, cell-based
In short: as §1, with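 “nm.” for “nm. Values are % of vehicle control (0.5% DMSO); IC50 by linear and polynomial regression; triplicate.”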

[16] = Antitumor activity against human IGROV cells after 24 to 48 hrs by MTT assay; type: functional, cell-based
In short: as §1, with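 “nm.” for “nm. Values are % of vehicle control (0.5% DMSO); IC50 by linear and polynomial regression; triplicate.”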

[17] = Cardiotoxicity in rat H9c2 cells assessed as cell viability at 1 uM up to 120 hrs by MTT assay; type: toxicity, cell-based; conditions: read-out: Activity; in short: as §3
Caco-2 [18] = test: […] of cell differentiation in human Caco2 cells assessed as increase in ALP activity at 5 uM after 48 hrs; type: functional; design: scale not given: the % may be the effect or the level left
In short: (§6)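 Caco-2 cells cultured 48 h with 0, 1, 5 or 10 μM compound. Attached and floating cells washed and lysed in 0.25% sodium deoxycholate. ALP activity measured with a diagnostic ALP reagent and protein by Bradford microassay. Activity expressed as units per mg protein, as a differentiation marker.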

Caco-2 [19] = test: Increase in Hsp27 protein expression in human Caco2 cells after 48 hrs by Western blot analysis; type: functional, cell-based; in short: as §5
Caco-2 [20] = test: […] of cell differentiation in human Caco2 cells assessed as increase in ALP activity at 1 uM after 48 hrs; type: functional; design: scale not given: the % may be the effect or the level left; in short: as §6
Nucleic Acid [21] = test: Binding affinity to DNA assessed as binding mode index by measuring aromatic signals by DF-STD spectrophotometric analysis; type: nucleic-acid assay
In short: (§7)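 DF-STD NMR on poly(dG-dC)·poly(dG-dC) in H2O/D2O 9:1 with 100 mM phosphate-buffered saline, pH 7.1. Ligand 1.0 mM; DNA 50 μM as phosphate (20:1 ligand excess). Saturation is centred on the aromatic or low-field aliphatic region for 2 s, with a reference off-resonance at δ −16 ppm and 512 scans. The binding mode index is the relative response of ligand protons to base versus sugar/backbone saturation.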

Nucleic Acid [22] = test: Binding affinity to DNA assessed as binding mode index by measuring aliphatic signals by DF-STD spectrophotometric analysis; type: nucleic-acid assay; in short: as §7
Homo sapiens [23] = species on record: Homo sapiens; test: Inhibition of human topoisomerase 2-mediated relaxation of supercoiled pBR322 DNA relaxation after 6 mins by agarose gel electrophoresis

pIC50 (U-937): 5.01
pIC50 (SW-620): 5.23
SMILES: CN(C)CCNC(=O)Nc1csc2c1C(=O)c1ccccc1C2=O
pIC50 [5]: 5.06

pIC50 (U-937): 5.40
pIC50 (SW-620): 5.68
SMILES: CN(C)CCNCC(=O)Nc1csc2c1C(=O)c1ccccc1C2=O
pIC50 [5]: 5.31

pIC50 (U-937): 4.70
pIC50 (SW-620): < 4.40
SMILES: NCCCC[C@H](N)C(=O)Nc1csc2c1C(=O)c1ccccc1C2=O
pIC50 [5]: < 4.40

pIC50 (U-937): 5.29
pIC50 (SW-620): 5.40
SMILES: CCN(CC)CC(=O)Nc1csc2c1C(=O)c1ccccc1C2=O
pIC50 [5]: 5.07

Activity (Nucleic Acid [8]): inactive
Activity (Nucleic Acid [11]): inactive
pIC50 (U-937): < 4.40
inhibition (Homo sapiens [2]): inactive
inhibition (Homo sapiens [4]): inactive
pIC50 (SW-620): 4.52
SMILES: N[C@@H](Cc1ccccc1)C(=O)Nc1csc2c1C(=O)c1ccccc1C2=O.O=C(O)C(F)(F)F
Activity (Caco-2 [9]): inactive
Activity (Caco-2 [10]): 44%
Activity (Caco-2 [12]): 18%
pIC50 [5]: < 4.40
Activity (Caco-2 [13]): 37%

Further lines, the molecule ahead of its results:

SMILES: COc1cccc2c1C(=O)c1c(O)c3c(c(O)c1C2=O)C[C@@](O)(C(=O)CO)C[C@@H]3O[C@H]1C[C@H](N)[C@H](O)[C@H](C)O1 [DOXORUBICIN]
pIC50 (SNB-19): 6.10
inhibition (Homo sapiens [1]): Active
pIC50 (U-937): 6.03
inhibition (Homo sapiens [2]): Active
pIC50 (SF-295): 5.36
pIC50 (SK-MEL-28): 6.22
pIC50 (HT-29): 5.96
pIC50 (Caco-2 [3]): 5.17
pIC50 (COLO 205): 5.82
Activity (H9c2): Toxic
inhibition (Homo sapiens [4]): Active
pIC50 [5]: 5.95
pIC50 (SW-620): 6.92
pIC50 (Caco-2 [6]): 6.22

SMILES: C[C@H](N)C(=O)Nc1csc2c1C(=O)c1ccccc1C2=O
pIC50 (U-937): 5.04
pIC50 [5]: < 4.40
pIC50 (SW-620): 4.91

SMILES: Nc1csc2c1C(=O)c1ccccc1C2=O
pIC50 (U-937): 5.00
pIC50 (MCF7 [7]): 5.49
pIC50 [5]: 4.95
pIC50 (SW-620): 5.40

SMILES: NCC(=O)Nc1csc2c1C(=O)c1ccccc1C2=O
pIC50 (U-937): 5.15
pIC50 [5]: 5.21
pIC50 (SW-620): 5.64

SMILES: CN(C)CCNCCC(=O)Nc1csc2c1C(=O)c1ccccc1C2=O.Cl.Cl
Drug uptake (MCF7 [14]): Active
Activity (Nucleic Acid [8]): Active
Activity (Caco-2 [9]): 43%
Activity (Caco-2 [10]): 53%
Ratio IC50 (Caco-2 [15]): 0.21
pIC50 (MDA-MB-435): 6.30
pIC50 [16]: 5.70
viability at 120 h, 1 µM [17]: 76%
Activity (Nucleic Acid [11]): Active
Activity (Caco-2 [18]): >180%
Activity (Caco-2 [19]): Dose-dependent effect
Activity (Caco-2 [20]): 35%
pIC50 (SNB-19): 6.05
Activity (Nucleic Acid [21]): 1.01
pIC50 (U-937): 5.89
pIC50 (SF-295): 6.22
Activity (Caco-2 [12]): 26%
pIC50 (SK-MEL-28): 6.52
pIC50 (HT-29): 6.30
pIC50 (Caco-2 [3]): 6.10
pIC50 (MCF7 [7]): 6.22
Activity (Nucleic Acid [22]): 0.9
pIC50 (COLO 205): 5.96
pIC50 [5]: 5.70
pIC50 (SW-620): 6.22
inhibition (Homo sapiens [23]): Dose-dependent effect
pIC50 (Caco-2 [6]): 5.42
Activity (Caco-2 [13]): 20%
